The subject of experiment [1] is plasma antibody reactivity against EBNA1AA386–405. The experiment in a line: Plasma ELISA with blocking of plasma IgG. The format is binding, human. Conditions: blocking peptide 10 μg/ml, 2 h RT; nine high-reactivity MS samples. An outline of the steps:
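384-well plates are coated overnight at 4°C with recombinant Protein G (2μg/ml) and washed 6x with PBST. Plasma (1:100) is bound overnight at 4°C, washed again, then blocked 2 h at RT with 10μg/ml peptide (scrambled control, EBNA1 AA386–405 or GlialCAM AA370–389 pSer376). Read-out is OD 450 nm normalized to the unblocked sample, with quadruplicate wells.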
In general terms: An ELISA detects its analyte on a solid surface through an enzyme-linked reagent.

A further experiment deals with EBNA1AA386–405. Kind of experiment: Mouse plasma IgG ELISA against EBNA1 peptide. The format is in vivo, SJL/J mice. The settings on record: immunized mice, plasma 1:100.
For a further experiment, the system named is GlialCAM ICD. The experiment in a line: Mouse plasma IgG ELISA against GlialCAM ICD. It counts as in vivo, SJL/J mice. The settings on record: immunized mice, plasma 1:100.
Experiment [2] relates to experimental autoimmune encephalomyelitis (EAE). The experiment in a line: EAE after peptide immunization. The format is in vivo, SJL/J mice. The settings on record: spinal cord histology, day 50; vs. scrambled peptide.
Experiment [3] deals with mouse splenocytes and lymph node cells. Kind of experiment: Cytokine ELISA in cell culture supernatant. The format is cell-based. The settings on record: cells of immunized mice re-stimulated with peptide.
The test system of experiment [4] is splenocytes and lymph node cells. Kind of experiment: T cell proliferation by 3H-thymidine incorporation. The format is cell-based, mouse. The settings on record: cells pooled from n=10 immunized mice.
Experiment [5] has as its target T1, biotinylated GlialCAM_(AA370–389 pSer376 pSer377) peptide (human) (UniProt Q14CZ8).
T1 sequence (peptide): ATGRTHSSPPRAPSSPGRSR
Kind of experiment: BLI.

For experiment [6], the target named is T2, biotinylated GlialCAM_(AA370–389 pSer376) peptide (human) (UniProt Q14CZ8).
T2 sequence (peptide): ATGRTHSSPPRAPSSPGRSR
The experiment in a line: BLI. Background: BLI is a label-free optical method that tracks binding on a fibre tip over time.

In experiment [7] the target is GlialCAM protein (bio-layer interferometry) (Homo sapiens, UniProt Q14CZ8). Kind of experiment: BLI.
For experiment [8], the target named is T3, biotinylated EBNA1_(AA386–405) peptide (Epstein-Barr virus, sequence as B95-8).
T3 chain: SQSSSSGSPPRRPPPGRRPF
Kind of experiment: BLI.

The target in experiment [9] is EBNA1 full-length protein AA1–641 (Epstein-Barr virus, strain ; …, UniProt P03211). Kind of experiment: BLI.
EBNA1 full-length protein AA1–641, sequence (P03211 whole entry, the tested form may be a part): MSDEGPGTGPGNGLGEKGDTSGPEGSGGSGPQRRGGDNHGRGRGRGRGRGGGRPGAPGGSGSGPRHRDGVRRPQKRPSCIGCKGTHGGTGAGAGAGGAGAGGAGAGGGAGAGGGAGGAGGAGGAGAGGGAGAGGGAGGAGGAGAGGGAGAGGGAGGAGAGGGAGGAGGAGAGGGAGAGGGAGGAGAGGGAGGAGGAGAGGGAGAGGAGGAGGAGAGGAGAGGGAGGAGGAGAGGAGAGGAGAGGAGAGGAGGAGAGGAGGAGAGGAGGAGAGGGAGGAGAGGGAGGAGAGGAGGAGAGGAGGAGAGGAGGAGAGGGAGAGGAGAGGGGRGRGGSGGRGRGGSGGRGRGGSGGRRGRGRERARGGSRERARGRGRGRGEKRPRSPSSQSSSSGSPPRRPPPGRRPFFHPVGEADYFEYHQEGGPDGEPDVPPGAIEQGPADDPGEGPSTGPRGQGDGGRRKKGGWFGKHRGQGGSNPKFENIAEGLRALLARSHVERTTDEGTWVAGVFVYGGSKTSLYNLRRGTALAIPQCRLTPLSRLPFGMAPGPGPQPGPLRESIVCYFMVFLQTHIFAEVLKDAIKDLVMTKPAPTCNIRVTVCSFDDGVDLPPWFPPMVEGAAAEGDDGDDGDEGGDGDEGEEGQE
Experiment [10] has as its target T4, biotinylated native GlialCAM_(AA370–389) peptide (Homo sapiens, UniProt Q14CZ8).
T4 chain: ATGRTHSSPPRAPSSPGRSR
Kind of experiment: BLI.

Experiment [11] has as its target T5, EBNA1_(AA386–405) 20mer peptide (Epstein-Barr virus).
T5 chain: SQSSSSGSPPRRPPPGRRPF
The experiment in a line: ELISA.

The target in experiment [12] is actin filament associated protein 1 (AFAP1) on the HuProt microarray (Homo sapiens (Human)., UniProt Q8N556). The experiment in a line: peptide or protein array.
actin filament associated protein 1 (AFAP1) on the HuProt microarray, sequence (Q8N556 whole entry): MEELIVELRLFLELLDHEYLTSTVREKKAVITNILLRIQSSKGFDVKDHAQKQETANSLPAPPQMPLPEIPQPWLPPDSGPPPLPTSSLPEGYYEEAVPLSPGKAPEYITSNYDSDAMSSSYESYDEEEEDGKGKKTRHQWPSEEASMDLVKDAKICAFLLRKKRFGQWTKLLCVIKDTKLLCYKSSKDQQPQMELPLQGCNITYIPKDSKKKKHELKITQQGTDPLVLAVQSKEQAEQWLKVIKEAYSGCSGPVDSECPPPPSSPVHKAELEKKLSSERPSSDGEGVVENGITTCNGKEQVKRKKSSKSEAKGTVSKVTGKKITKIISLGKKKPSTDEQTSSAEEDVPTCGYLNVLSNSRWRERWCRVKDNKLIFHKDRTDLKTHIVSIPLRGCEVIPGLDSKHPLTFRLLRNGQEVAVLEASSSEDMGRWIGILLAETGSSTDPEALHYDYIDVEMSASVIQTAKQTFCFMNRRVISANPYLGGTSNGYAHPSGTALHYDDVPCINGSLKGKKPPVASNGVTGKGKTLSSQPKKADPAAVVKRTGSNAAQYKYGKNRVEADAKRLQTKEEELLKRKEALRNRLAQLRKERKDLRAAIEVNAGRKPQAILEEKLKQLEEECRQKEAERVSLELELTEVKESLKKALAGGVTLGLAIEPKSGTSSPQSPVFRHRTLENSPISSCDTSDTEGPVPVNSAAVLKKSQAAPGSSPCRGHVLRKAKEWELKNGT
The target of experiment [13] is unmutated ancestor of MS39p2w174 (germline) (human). Kind of experiment: BLI.

This note sets out measurements from publication PMC9382663 (Nature, 2022).

Where no end group is shown, it is not given here. [ ]: non-standard residue; d: D form. pS = N[C@@H](COP(=O)(O)O)C(=O)O

Consider “GlialCAMAA370–389 pSer376: GlialCAM 20mer peptide phosphorylated at Ser376 (ATGRTH[pS]SPPRAPSSPGRSR)”, for which the “blocking of anti-EBNA1AA386–405 plasma reactivity” value in experiment [1] is on record as “inhibition”.
As for SQSSSSGSPPRRPPPGRRPF [EBNA1AA386–405], in the experiment on EBNA1AA386–405, the “plasma IgG response to EBNA1AA386–405” value is on record as “robust antibody responses”. Moreover, the “plasma IgG response to GlialCAM ICD” value in the experiment with GlialCAM ICD is recorded as “robust antibody responses”. In [2], the “CNS immune cell infiltration (H&E)” value is reported as “enhanced CNS immune cell infiltration” and the “demyelination (Luxol Fast Blue)” value is “enhanced”. Moreover, in experiment [3], the IL-17 secretion result is listed as “suppressed”; the “secretion of IFN-γ, TNF, IL-12, IL-6 and IL-10” value is listed as “stimulated the secretion”. In addition, the “CD4+ T cell response” value in experiment [4] is given as “strong CD4+ T cell response”.

B1: mAb MS39p2w174 (antibody, V domains shown)
VH: QVQLVESGGGLVKPGGSLRLSCVSSGFTFSNYWMSWVRQAPGGGLEWVANINQDGSEKYYVDSVKGRFTSSRDNTKNSLFLQLNSLRAEDTGIYYCTRDPPYFDNWGQGTLVTVSS
VL: DVVLTQSPLSLPVILGQPASISCRSSQSLVYSDGRTYLNWFQQRPGQSPRRLIYKISKRDSGVPERFSGSGSGTDFTLEISRVEAEDVGIYYCMQGSHWPVTFGQGTKVEIK
As to B1, the Kd in experiment [5] was 3.73 nM; in experiment [6] it was 6.1 nM; in [7], 0.19 nM; in experiment [8], 2.67 nM; in experiment [9] it was 1.99 nM; in [10], 302 nM. In addition, the binding result in experiment [11] and in experiment [12] was “binds” throughout.

B2: GlialCAM protein (bio-layer interferometry) (natural protein)
chain: VNITSPVRLIHGTVGKSALLSVQYSSTSSDRPVVKWQLKRDKPVTVVQSIGTEVIGTLRPDYRDRIRLFENGSLLLSDLQLADEGTYEVEISITDDTFTGEKTINLTVDVPISRPQVLVASTTVLELSEAFTLNCSHENGTKPSYTWLKDGKPLLNDSRMLLSPDQKVLTITRVLMEDDDLYSCMVENPISQGRSLPVKITVYRRSSLYIILSTGGIFLLVTLVTVCACWKPSKRKQKKLEKQNSLEYMDQNDDRLKPEADTLPRSGEQERKNPMALYILKDKDSPETEENPAPEPRSATEPGPPGYSVSPAVPGRSPGLPIRSARRYPRSPARSPATGRTHSSPPRAPSSPGRSRSASRTLRTAGVHIIREQDEAGPVEISA
Regarding B2, in [13], the Kd was determined as 10.5 nM.

By Kd is commonly meant the concentration at which binding is half-saturated. A lower Kd goes with a tighter complex.
